Active and inactive are the calls of the source. The calls are words filed in the database; no cut-off is given here.
How the values were obtained:
D(2) dopamine receptor [1] = target: T1, D(2) dopamine receptor (Homo sapiens, UniProt P14416); experiment: Displacement of [3H]spiperone from human dopamine D2long receptor expressed in CHO cells; format: cell-based
Method in brief: (§1)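 Membranes from CHO cells stably expressing each receptor, 2–6 μg protein per tube, competed against [³H]spiperone at 0.2 nM final. Competition curves were analyzed by nonlinear regression to give Ki.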

D(2) dopamine receptor [2] = target: T1, D(2) dopamine receptor; experiment: Displacement of [3H]spiperone from human dopamine D2short receptor expressed in CHO cells; format: cell-based; method in brief: as §1
D(3) dopamine receptor = D(3) dopamine receptor (Homo sapiens, UniProt P35462); experiment: Displacement of [3H]spiperone from human dopamine D3 receptor expressed in CHO cells; format: cell-based; method in brief: as §1
Sequence of D(3) dopamine receptor (P35462 whole entry): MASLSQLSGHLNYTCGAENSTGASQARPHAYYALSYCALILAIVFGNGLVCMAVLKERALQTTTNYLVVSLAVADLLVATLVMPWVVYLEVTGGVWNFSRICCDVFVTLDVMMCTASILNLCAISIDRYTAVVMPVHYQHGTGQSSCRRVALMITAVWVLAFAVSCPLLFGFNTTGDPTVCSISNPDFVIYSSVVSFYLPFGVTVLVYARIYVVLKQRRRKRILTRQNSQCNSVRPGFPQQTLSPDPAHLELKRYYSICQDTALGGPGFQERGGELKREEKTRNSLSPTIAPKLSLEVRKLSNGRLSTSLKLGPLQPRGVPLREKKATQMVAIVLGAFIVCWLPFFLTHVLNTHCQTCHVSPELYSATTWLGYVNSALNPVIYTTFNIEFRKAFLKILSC

D(4) dopamine receptor = target: T2, D(4) dopamine receptor (Homo sapiens, UniProt P21917); experiment: Displacement of [3H]spiperone from human dopamine D4.4 receptor expressed in CHO cells; format: cell-based; method in brief: as §1
T2 sequence (P21917 whole entry): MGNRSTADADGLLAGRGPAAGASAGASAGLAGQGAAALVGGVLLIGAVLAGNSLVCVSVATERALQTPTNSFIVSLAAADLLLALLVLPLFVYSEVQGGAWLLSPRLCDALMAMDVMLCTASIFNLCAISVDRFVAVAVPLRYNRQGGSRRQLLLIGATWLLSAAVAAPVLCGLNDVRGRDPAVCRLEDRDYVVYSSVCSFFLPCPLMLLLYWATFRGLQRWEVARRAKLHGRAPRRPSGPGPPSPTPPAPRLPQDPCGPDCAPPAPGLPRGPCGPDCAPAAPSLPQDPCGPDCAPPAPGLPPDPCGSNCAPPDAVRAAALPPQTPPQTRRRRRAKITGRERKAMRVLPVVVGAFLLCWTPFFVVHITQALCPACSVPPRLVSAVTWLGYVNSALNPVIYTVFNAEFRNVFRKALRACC

[3] = target: 5-hydroxytryptamine receptor 2A (Sus scrofa, UniProt P50129); experiment: Displacement of [3H]ketanserin from 5-HT2 receptor in porcine cortical membranes; format: cell membranes
Sequence of 5-hydroxytryptamine receptor 2A (P50129 whole entry): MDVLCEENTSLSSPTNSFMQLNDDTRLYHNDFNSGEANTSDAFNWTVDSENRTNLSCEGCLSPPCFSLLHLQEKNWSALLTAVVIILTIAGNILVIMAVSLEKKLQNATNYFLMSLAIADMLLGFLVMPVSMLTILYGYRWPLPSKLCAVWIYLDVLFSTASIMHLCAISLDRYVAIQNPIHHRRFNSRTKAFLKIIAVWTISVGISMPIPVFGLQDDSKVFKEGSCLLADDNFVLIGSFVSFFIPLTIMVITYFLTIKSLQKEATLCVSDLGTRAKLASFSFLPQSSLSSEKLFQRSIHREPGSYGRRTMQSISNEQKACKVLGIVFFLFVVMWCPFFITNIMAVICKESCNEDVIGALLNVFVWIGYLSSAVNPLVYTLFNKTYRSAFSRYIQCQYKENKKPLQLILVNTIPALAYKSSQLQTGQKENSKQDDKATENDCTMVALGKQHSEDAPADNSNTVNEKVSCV
Method in brief: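 Porcine cerebral cortex homogenate, 110 μg/mL protein per tube, with 0.5 nM [³H]ketanserin. Protein was measured by Lowry. Competition curves were fitted by nonlinear regression.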

[4] = Displacement of [3H]prazosin from adrenergic alpha1 receptor in porcine cortical membranes; format: cell membranes, Sus scrofa
Method in brief: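 Porcine cerebral cortex homogenate, 40 μg/mL protein per tube, with 0.2 nM [³H]prazosin. Protein was measured by Lowry. Competition curves were fitted by nonlinear regression.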

Homo sapiens [5] = species on record: Homo sapiens; experiment: Selectivity ratio of Ki for human dopamine D2long receptor to Ki for human dopamine D4.4 receptor
Homo sapiens [6] = species on record: Homo sapiens; experiment: Selectivity ratio of Ki for human dopamine D2short receptor to Ki for human dopamine D4.4 receptor
Homo sapiens [7] = species on record: Homo sapiens; experiment: Selectivity ratio of Ki for human dopamine D3 receptor to Ki for human dopamine D4.4 receptor
CHO10001 = experiment: Neutral antagonist activity at human dopamine D4.2 receptor expressed in CHO10001 cells assessed as inhibition of [3H]thymidine incorporation relative to quinpirole; format: functional, cell-based
Method in brief: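 Growing D4.2-expressing CHO10001 cells were stimulated with test compound and given 0.02 μCi [³H]thymidine per well; incorporation was measured. Data from four dose-response experiments were normalized and pooled to give means per concentration, and compared with the full agonist quinpirole.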

[8] = Lipophilicity, log P of the compound at pH 7.4 by HPLC method; conditions: buffer
[9] = Displacement of [3H]WAY100635 from 5-HT1A receptor in porcine cortical membranes
D(1A) dopamine receptor = D(1A) dopamine receptor (Sus scrofa, UniProt P50130); experiment: Displacement of [3H]SCH23390 from dopamine D1 receptor in porcine striatal membranes
Sequence of D(1A) dopamine receptor (P50130 whole entry): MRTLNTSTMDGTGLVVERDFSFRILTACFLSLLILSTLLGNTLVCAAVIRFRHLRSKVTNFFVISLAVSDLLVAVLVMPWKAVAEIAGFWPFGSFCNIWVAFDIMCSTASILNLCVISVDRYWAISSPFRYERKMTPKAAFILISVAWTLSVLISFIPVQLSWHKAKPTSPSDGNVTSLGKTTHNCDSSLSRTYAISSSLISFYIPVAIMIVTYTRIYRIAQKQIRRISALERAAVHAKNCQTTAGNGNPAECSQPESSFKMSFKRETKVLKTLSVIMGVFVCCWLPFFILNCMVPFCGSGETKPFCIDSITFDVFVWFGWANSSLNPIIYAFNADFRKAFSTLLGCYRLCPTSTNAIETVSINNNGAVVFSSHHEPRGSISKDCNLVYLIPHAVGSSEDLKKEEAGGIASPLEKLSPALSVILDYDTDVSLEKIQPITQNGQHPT

[10] = Octanol-buffer partition coefficient, log P of the compound at pH 7.4 by shake flask method
[11] = target: T3, D(4) dopamine receptor (Rattus norvegicus) (UniProt P30729); experiment: Binding affinity to dopamine D4 receptor in coliculus of Wistar rat at 5 nmol/L after 30 mins using cresyl violet staining by In vitro autoradiography in presence of 10 uM non-radiolabeled compound
T3 sequence (whole entry): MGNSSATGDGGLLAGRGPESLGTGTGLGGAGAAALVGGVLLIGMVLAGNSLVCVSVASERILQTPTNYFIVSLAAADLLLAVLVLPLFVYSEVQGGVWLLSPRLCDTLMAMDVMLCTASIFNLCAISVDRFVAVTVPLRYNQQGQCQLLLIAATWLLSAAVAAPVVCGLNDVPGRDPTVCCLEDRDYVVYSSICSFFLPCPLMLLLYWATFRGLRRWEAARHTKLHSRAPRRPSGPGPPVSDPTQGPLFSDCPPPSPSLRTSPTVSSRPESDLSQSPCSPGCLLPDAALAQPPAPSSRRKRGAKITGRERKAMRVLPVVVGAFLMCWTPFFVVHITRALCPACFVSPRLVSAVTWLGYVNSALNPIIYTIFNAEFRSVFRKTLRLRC
Method in brief: (§2)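 Horizontal 20 μm cryostat sections of brains from Wistar rats (4–6 months, 230–250 g) were used. After a 10 min preincubation in 50 mmol/L Tris-HCl pH 7.4 at 22 °C, slices were incubated 30 min with ¹⁸F-radioligand (5 nmol/L, or 10 nmol/L for one tracer). Nonspecific binding was taken with 10 μmol/L spiperone or cold standard; total binding had DMSO alone. Regions were assigned by cresyl violet staining.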

[12] = target: T3, D(4) dopamine receptor (Rattus norvegicus); experiment: Binding affinity to dopamine D4 receptor in coliculus of Wistar rat at 10 nmol/L after 30 mins using cresyl violet staining by In vitro autoradiography in presence of 10 uM non-radiolabeled compound; conditions: tested as the 18F-labelled form; method in brief: as §2
[13] = target: T3, D(4) dopamine receptor (Rattus norvegicus); experiment: Binding affinity to dopamine D4 receptor in medial nuclei of cerebellum in Wistar rat at 10 nmol/L after 30 mins using cresyl violet staining by In vitro autoradiography in presence of 10 uM non-radiolabeled compound; format: tissue-based; conditions: tested as the 18F-labelled form; method in brief: as §2
[14] = target: T3, D(4) dopamine receptor (Rattus norvegicus); experiment: Binding affinity to dopamine D4 receptor in Wistar rat brain slices assessed as nonspecific binding at 10 nmol/L measured after 30 mins by In vitro autoradiography presence of nonradioactive ligand; conditions: tested as the 18F-labelled form; method in brief: as §2
[15] = target: T3, D(4) dopamine receptor (Rattus norvegicus); experiment: Binding affinity to dopamine D4 receptor in medial nuclei of cerebellum in Wistar rat at 5 nmol/L after 30 mins using cresyl violet staining by In vitro autoradiography in presence of 10 uM non-radiolabeled compound; format: tissue-based; conditions: tested as the 18F-labelled form; method in brief: as §2
[16] = target: T3, D(4) dopamine receptor (Rattus norvegicus); experiment: Binding affinity to dopamine D4 receptor in Wistar rat hippocampus at 5 nmol/L after 30 mins using cresyl violet staining by In vitro autoradiography in presence of 10 uM non-radiolabeled compound; format: tissue-based; conditions: tested as the 18F-labelled form; method in brief: as §2
[17] = target: T3, D(4) dopamine receptor (Rattus norvegicus); experiment: Binding affinity to dopamine D4 receptor in Wistar rat frontal cortex at 5 nmol/L after 30 mins using cresyl violet staining by In vitro autoradiography in presence of 10 uM non-radiolabeled compound; format: tissue-based; conditions: tested as the 18F-labelled form; method in brief: as §2
[18] = target: T3, D(4) dopamine receptor (Rattus norvegicus); experiment: Binding affinity to dopamine D4 receptor in Wistar rat striatum at 5 nmol/L after 30 mins using cresyl violet staining by In vitro autoradiography in presence of 10 uM non-radiolabeled compound; conditions: tested as the 18F-labelled form; method in brief: as §2
[19] = target: T4, D(4) dopamine receptor (Mus musculus) (UniProt P51436); experiment: Binding affinity to dopamine D4 receptor in NMRI mouse cortex at 20 nmol/L after 30 mins using cresyl violet staining by In vitro autoradiography in presence of 10 uM non-radiolabeled compound; conditions: tested as the 18F-labelled form
T4 sequence (whole entry): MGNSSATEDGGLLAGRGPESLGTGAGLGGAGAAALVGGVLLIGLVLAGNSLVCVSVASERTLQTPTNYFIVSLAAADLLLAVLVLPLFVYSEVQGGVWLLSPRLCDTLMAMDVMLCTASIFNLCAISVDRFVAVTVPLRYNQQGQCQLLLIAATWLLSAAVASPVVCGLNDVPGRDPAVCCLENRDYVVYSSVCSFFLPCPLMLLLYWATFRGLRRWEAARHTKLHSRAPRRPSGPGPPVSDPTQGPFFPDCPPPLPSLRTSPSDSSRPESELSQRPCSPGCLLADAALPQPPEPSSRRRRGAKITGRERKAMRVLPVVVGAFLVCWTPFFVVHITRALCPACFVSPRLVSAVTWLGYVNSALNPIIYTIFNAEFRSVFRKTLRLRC
Method in brief: (§3)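 Sagittal brain slices from female NMRI mice (2–6 months) were preincubated 10 min in 50 mmol/L Tris-HCl pH 7.4 at 22 °C. They were then incubated 30 min with 20 nmol/L [¹⁸F]-ligand plus 10 μmol/L displacer (spiperone or cold standard), or with DMSO alone for total binding. After the ¹⁸F had decayed, regions were identified by cresyl violet staining.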

[20] = target: T4, D(4) dopamine receptor (Mus musculus); experiment: Binding affinity to dopamine D4 receptor in NMRI mouse hippocampus at 20 nmol/L after 30 mins using cresyl violet staining by In vitro autoradiography in presence of 10 uM non-radiolabeled compound; format: tissue-based; conditions: tested as the 18F-labelled form; method in brief: as §3
[21] = target: T4, D(4) dopamine receptor (Mus musculus); experiment: Binding affinity to dopamine D4 receptor in NMRI mouse hippocampus dentate gyrus at 20 nmol/L after 30 mins using cresyl violet staining by In vitro autoradiography in presence of 10 uM non-radiolabeled compound; format: tissue-based; conditions: tested as the 18F-labelled form; method in brief: as §3
[22] = target: T4, D(4) dopamine receptor (Mus musculus); experiment: Binding affinity to dopamine D4 receptor in NMRI mouse hippocampus cornu ammonis 3 at 20 nmol/L after 30 mins using cresyl violet staining by In vitro autoradiography in presence of 10 uM non-radiolabeled compound; format: tissue-based; conditions: tested as the 18F-labelled form; method in brief: as §3
[23] = target: T4, D(4) dopamine receptor (Mus musculus); experiment: Binding affinity to dopamine D4 receptor in NMRI mouse coliculus at 20 nmol/L after 30 mins using cresyl violet staining by In vitro autoradiography in presence of 10 uM non-radiolabeled compound; conditions: tested as the 18F-labelled form; method in brief: as §3
[24] = target: T3, D(4) dopamine receptor (Rattus norvegicus); experiment: Binding affinity to dopamine D4 receptor in Wistar rat thalamus at 5 nmol/L measured after 30 mins; conditions: tested as the 18F-labelled form; method in brief: as §2
[25] = target: T3, D(4) dopamine receptor (Rattus norvegicus); experiment: Binding affinity to dopamine D4 receptor in Wistar rat cortex at 5 nmol/L measured after 30 mins; conditions: tested as the 18F-labelled form; method in brief: as §2

T1 sequence (P14416 whole entry): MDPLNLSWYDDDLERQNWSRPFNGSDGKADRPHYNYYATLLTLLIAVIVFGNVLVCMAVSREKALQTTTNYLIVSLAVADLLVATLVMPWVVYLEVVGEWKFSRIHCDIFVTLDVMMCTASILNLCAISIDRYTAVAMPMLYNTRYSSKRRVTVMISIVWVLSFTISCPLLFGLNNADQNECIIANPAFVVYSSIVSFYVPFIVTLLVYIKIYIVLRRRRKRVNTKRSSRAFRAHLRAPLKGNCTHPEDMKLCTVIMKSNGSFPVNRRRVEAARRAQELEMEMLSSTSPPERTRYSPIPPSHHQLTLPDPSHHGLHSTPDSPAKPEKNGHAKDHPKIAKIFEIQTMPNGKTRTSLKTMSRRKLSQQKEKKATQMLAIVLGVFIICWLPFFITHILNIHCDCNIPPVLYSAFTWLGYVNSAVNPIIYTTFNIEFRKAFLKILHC

Row | SMILES | Ki (D(2) dopamine receptor [1]) [µM] | Ki (D(2) dopamine receptor [2]) [µM] | Ki (D(3) dopamine receptor) [µM] | Ki (D(4) dopamine receptor) [µM] | Ki [3] [µM] | Ki [4] [µM] | Ratio Ki (Homo sapiens [5]) | Ratio Ki (Homo sapiens [6]) | Ratio Ki (Homo sapiens [7]) | Activity (CHO10001) | logP [8] | Ki [9] [µM] | Ki (D(1A) dopamine receptor) [µM] | logD [10] | Activity [12] | also measured
1 | Fc1ccc(CN2CCN(c3ccc4c(c3)OCCO4)CC2)cc1 | 7.6 | 5.7 | 3.9 | 0.0011 | 7 | 4 | 6700 | 5000 | 3600 | Active | 2.71 | 5.2 | 19 |  |  | 
2 | COc1cc(CN2CCN(c3ccc4c(c3)OCCO4)CC2)ccc1F | 17 | 16 | 5.9 | 0.0042 | 4.2 | 3.3 | 4000 | 3800 | 1400 | Active | 2.44 | 5.6 | 23 | 2.33 |  | 
3 | Oc1cc(CN2CCN(c3ccc4c(c3)OCCO4)CC2)ccc1F | 9 | 6.1 | 4.2 | 0.0073 | 2.3 | 3 | 1300 | 830 | 590 | Active | 1.7 | 6.2 | 15 | 1.78 | Active | Activity ([11]; 10 nmol/L, in the assay text read “10 nmol/L” for “5 nmol/L”, tested as the 18F-labelled form): Active; Activity [13]: Active; Activity [14]: 33%
4 | Fc1ccc(CN2CCN(c3ccc4c(c3)OCCO4)CC2)cn1 | 29 | 45 | 17 | 0.015 | 5.8 | 11 |  |  |  | Active |  | 21 | 35 |  | Active | Activity ([11]; 10 nmol/L, tested as the 18F-labelled form, in the assay text read “10 nmol/L” for “5 nmol/L”): Active; Activity [15]: Active; Activity [16]: inactive; Activity [17]: inactive; Activity [18]: Active; Activity [19]: Active; Activity [20]: Active; Activity [21]: Active; Activity [22]: Active; Activity [23]: Active; Activity [24]: Active; Activity [25]: Active
